Experimental data: ChEMBL document CHEMBL1147355, “Tricolorin A, major phytogrowth inhibitor from Ipomoea tricolor” (J Nat Prod, 1993)
Converted amounts (≈) assume the structure as drawn.

Key:
[1] = tested on: Echinochloa crus-galli; assay: Stimulation of Echinochloa crus-galli radicle growth at 1 ug/ml incubated in dark at 27 degC measured after 48 hrs relative to control; assay type: functional
Method in brief: (§1)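 Petri-dish seed assay at 1 µg/ml, with sample in MeOH-H2O (1:1) air-dried before seeding. Held in the dark at 27° and scored at 24 h (Amaranthus) or 48 h (E. crus-galli). Radicle growth expressed relative to untreated controls.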

[2] = tested on: Amaranthus hypochondriacus; assay: Stimulation of Amaranthus hypochondriacus radicle growth at 1 ug/ml incubated in dark at 27 degC measured after 24 hrs relative to control; assay type: functional; method in brief: as §1
[3] = tested on: Echinochloa crus-galli; assay: Phytogrowth-inhibitory activity against Echinochloa crus-galli assessed as inhibition of radicle growth at 100 ug/ml incubated in dark at 27 degC measured after 48 hrs; assay type: functional; conditions: read-out: GI
Method in brief: (§2)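 Samples in MeOH-H2O (1:1) were added to Petri dishes and air-dried, giving a final 100 µg/ml. Solvent-only dishes served as negative controls and 2,4-D as positive control. Dishes were kept dark at 27°. Radicle length was read at 24 h for A. leucocarpus and 48 h for E. crus-galli. Results are % of untreated control, 4 replicates × 20 seedlings, with ANOVA/Duncan.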

[4] = tested on: Amaranthus hypochondriacus; assay: Phytogrowth-inhibitory activity against Amaranthus hypochondriacus assessed as inhibition of radicle growth at 100 ug/ml incubated in dark at 27 degC measured after 24 hrs; assay type: functional; conditions: read-out: GI; method in brief: as §2
[5] = tested on: Lu1; assay: Cytotoxicity against human Lu1 cells; assay type: functional; conditions: read-out: ED50 (the source's name)
Method in brief: (§3)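 Cell lines established from primary human tumors at a university surgical oncology division and tested in vitro following an earlier cytotoxicity protocol. The value is reported as ED50.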

[6] = tested on: Echinochloa crus-galli; assay: Phytogrowth-inhibitory activity against Echinochloa crus-galli assessed as inhibition of radicle growth incubated in dark at 27 degC measured after 48 hrs; assay type: functional, organism-based
Method in brief: (§4)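 Seeds in Petri dishes with test sample applied in MeOH-H2O (1:1), solvent air-dried before use. Kept in the dark at 27°: 24 h for Amaranthus, 48 h for E. crus-galli. Germination percentage and radicle length scored. Controls: 2,4-D positive, solvent-only negative. Germination IC50 from linear regression; radicle-growth IC50 from probit analysis.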

[7] = tested on: SK-MEL-2; assay: Cytotoxicity against human SK-MEL-2 cells; assay type: functional; conditions: read-out: ED50 (the source's name); method in brief: as §3
[8] = tested on: LNCaP; assay: Cytotoxicity against human LNCAP cells; assay type: functional; conditions: read-out: ED50 (the source's name)
Method in brief: (§5)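 Cell lines obtained from ATCC and tested in vitro following an earlier cytotoxicity protocol. The value is reported as ED50.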

[9] = tested on: Staphylococcus aureus; assay: Antibacterial activity against Staphylococcus aureus ATCC 25923 by agar diffusion technique; assay type: functional
[10] = Toxicity in brine shrimp assessed as lethality; assay type: organism-based; conditions: artemia, in vivo
[11] = Cytotoxicity against human BC1 cells; assay type: functional; conditions: read-out: ED50 (the source's name); method in brief: as §3
[12] = tested on: ZR-75-1; assay: Cytotoxicity against human ZR-75-1 cells; assay type: functional; conditions: read-out: ED50 (the source's name); method in brief: as §5
[13] = tested on: HT-1080; assay: Cytotoxicity against human HT1080 cells; assay type: functional; conditions: read-out: ED50 (the source's name); method in brief: as §5
[14] = tested on: Amaranthus hypochondriacus; assay: Phytogrowth-inhibitory activity against Amaranthus hypochondriacus assessed as inhibition of radicle growth incubated in dark at 27 degC measured after 24 hrs; assay type: functional, organism-based; method in brief: as §4
[15] = tested on: A-431; assay: Cytotoxicity against human A431 cells; assay type: functional; conditions: read-out: ED50 (the source's name); method in brief: as §5
[16] = tested on: Echinochloa crus-galli; assay: Phytogrowth-inhibitory activity against Echinochloa crus-galli assessed as inhibition of seed germination incubated in dark at 27 degC measured after 48 hrs; assay type: functional, organism-based; method in brief: as §4
[17] = tested on: KB; assay: Cytotoxicity against human KB cells; assay type: functional; conditions: read-out: ED50 (the source's name); method in brief: as §5
[18] = tested on: Amaranthus hypochondriacus; assay: Phytogrowth-inhibitory activity against Amaranthus hypochondriacus assessed as inhibition of seed germination incubated in dark at 27 degC measured after 24 hrs; assay type: functional, organism-based; method in brief: as §4
[19] = tested on: Col2; assay: Cytotoxicity against human Col2 cells; assay type: functional; conditions: read-out: ED50 (the source's name); method in brief: as §3
[20] = tested on: P388; assay: Cytotoxicity against mouse P388 cells; assay type: functional; conditions: read-out: ED50 (the source's name); method in brief: as §5
[21] = Cytotoxicity against drug-resistant human KBV1 cells; assay type: functional; conditions: KB-V1, read-out: ED50 (the source's name)
[22] = species on record: Bos taurus; assay: (§6) Displacement of [3H]PDBu from protein kinase C in calf brain homogenate by scintillation counting; assay type: tissue-based
Method in brief: (§7)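 Incubation mix contained 50 mM Tris/HCl (pH 7.4), 1 mM CaCl2, 39.2 nM [3H]PDBu, 50 µg/ml calf brain homogenate as the protein kinase C source, and compound in DMSO. Tubes ran 1 h at ambient temperature, then were filtered onto glass fiber and counted. Nonspecific binding was taken as the part not displaced by 100-fold excess unlabelled PDBu. Curve used five-fold dilutions from 200 to 0.32 µg/ml, 4 replicates.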

[23] = as §6; assay type: tissue-based, Bos taurus; method in brief: as §7

Structure (SMILES): O=C(O)COc1ccc(Cl)cc1Cl [2,4-DICHLOROPHENOXYACETIC ACID]
- Activity [1]: 4%
- Activity [2]: 4%

Structure (SMILES): CCCCC[C@H]1CCCCCCCCCC(=O)O[C@H]2[C@H](O)[C@@H](CO)O[C@@H](O[C@H]3[C@H](O1)O[C@H](C)[C@H](O)[C@@H]3O)[C@@H]2O[C@@H]1O[C@@H](C)[C@H](OC(=O)[C@@H](C)CC)[C@@H](O[C@@H]2O[C@@H](C)[C@H](O)[C@@H](O)[C@H]2O)[C@H]1OC(=O)[C@@H](C)CC [TRICOLORIN A]
- inhibition of growth at 100 µg/mL [3]: 78.8%
- inhibition of growth at 100 µg/mL [4]: 68.3%
- EC50 [5]: 5.5 µg/mL (≈ 5.38 µM)
- Activity [6]: Dose-dependent effect
- IC50 [6]: 12.6 µg/mL (≈ 12.3 µM)
- EC50 [7]: 7.6 µg/mL (≈ 7.43 µM)
- EC50 [8]: 5.8 µg/mL (≈ 5.67 µM)
- MIC [9]: 1.8 µg/mL (≈ 1.76 µM)
- LC50 [10]: 18.2 µg/mL (≈ 17.8 µM)
- EC50 [11]: 2.2 µg/mL (≈ 2.15 µM)
- EC50 [12]: 8.1 µg/mL (≈ 7.92 µM)
- EC50 [13]: 6.3 µg/mL (≈ 6.16 µM)
- Activity [14]: Dose-dependent effect
- IC50 [14]: 37 µg/mL (≈ 36.2 µM)
- EC50 [15]: 10.3 µg/mL (≈ 10.1 µM)
- Activity [1]: 4%
- IC50 [16]: 36.9 µg/mL (≈ 36.1 µM)
- EC50 [17]: > 20 µg/mL
- IC50 [18]: 152 µg/mL (≈ 149 µM)
- Activity [2]: 4%
- EC50 [19]: 8.9 µg/mL (≈ 8.7 µM)
- EC50 [20]: 2.2 µg/mL (≈ 2.15 µM)
- EC50 [21]: > 20 µg/mL
- Activity [22]: Dose-dependent effect
- IC50 [23]: 44.1 µg/mL (≈ 43.1 µM)
